Yeast life ext – yeast lifespan extension; AID 775; actives 0.68% (n = 130,000); S. cerevisiae growth with nicotinamide, OD615; deaD strain in restrictive glucose medium; inhibition of the nicotinamide effect, % at 10 µM;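 active means inhibition above a set limit, placed 3 SD over the median of all compounds, cut at about 26% in these data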;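 further: 0% = nicotinamide-treated wells and 100% = cells grown without nicotinamide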
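assay system = DeaD-strain S. cerevisiae | buffer or medium = restrictive glucose medium | reagent = 1.5 mM nicotinamide | compound = 10 µM single point, 0.25% DMSO | incubation = 48 h compound exposure at 30 °C, humidified | signal = OD615 measurement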
BB579 growth dn – chemicals that inhibit yeast BB579 growth in restrictive medium (lifespan-shortening candidates); inhibition, % at 10 µM; actives 0.51% (n = 140,000); S. cerevisiae BB579 growth, OD615, 48 h;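 active means inhibition above a set limit, 3 SD over the mean compound inhibition, cut at about 44% in these data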
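Detection: OD615 turbidity measurement; Material: Saccharomyces cerevisiae DeaD strain BB579, replicative lifespan model yeast; Timing: 48 h exposure, 30 °C; Doses: single 10 µM dose; Medium: CSMM-D restrictive synthetic medium containing dextrose (glucose); Controls: amphotericin B at 10 µg/mL as positive control.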
Measles CPE – protection of cells from measles virus; Measles virus-infected cells, CPE protection, absorbance; protection (pct of control), % at 4 µM; actives 1.5% (n = 140,000); in the data active means protection mostly above about 24%, no sharp cut-off; inactive means mostly below about 26%
RAM network inh – yeast RAM network inhibition; S. cerevisiae dse1pr::URA3 reporter, 5-FOA growth OD615, 2 d; analog-sensitive cbk1-as2 kinase mutant strain; inhibition, % at 50 µM; actives 1.8% (n = 190,000); AID 868;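 active means inhibition above a set limit, 3 SD over mean compound inhibition, cut at about 8.4% in these data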;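 further: 0% = DMSO-only wells with no growth and 100% = 10 µM 1-NA-PP1 full growth; inhibition rescues growth on 5-FOA so higher OD means more RAM inhibition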
An asterisk follows results filed as active; . = no result shown. Sampled rows, rich in hits. Any-hit rate of the full collection: about 3.8%.

SMILES | Yeast life ext | BB579 growth dn | Measles CPE | RAM network inh
CC(C)NC(=O)CSc1nnc(-c2ccc(F)cc2)c2ccccc12 | . | . | . | 1
COc1ccccc1N1C(C)=CC(=C(C#N)c2nc3ccccc3s2)C=C1C | 6 | -24 | 6 | 8.5*
CN(CC(O)Cn1cnc2c1c(=O)n(C)c(=O)n2C)c1ccccc1 (stereo not drawn) | . | . | . | 2
CCOC(=O)c1c(-c2ccccc2)csc1NC(=O)CSc1nncs1 | 14 | -36 | 4 | 11*
[O-][N+]1=C(c2cccs2)CN(O)C1 | 1 | -35 | 34* | 2
Cc1ccc(-c2nc(NCc3ccco3)n(C(=O)c3ccco3)n2)cc1 | . | . | . | 7
CN(C)c1ccccc1C(=O)N1CCCC(C(=O)c2ccc3ccccc3c2)C1 (stereo not drawn) | . | . | . | 0
CCc1ccc(OCCNC(=O)c2ccccc2SCc2ccccc2)cc1 | -2 | -30 | 5 | 8.8*
Cc1cccc(C)c1N/C=C/c1onc(C)c1[N+](=O)[O-] | -7 | -20 | 8 | 4
CC(C)OC(=O)CCNc1n[nH]c(=O)[nH]c1=O | -7 | -12 | 8 | 3
CCCCOC(=O)Sc1nc2ccccc2o1 | -19 | 100* | 17 | -1
CN(C)/C=C(\c1cnc(Cl)s1)S(=O)(=O)c1ccccc1 | . | . | . | 0
N#Cc1ccccc1Cn1c(=O)n(C2CCCC2)c(=O)c2ccccc21 | 0 | -36 | 9 | 0
COc1ccc(-c2nnc3sc(C(C)N4C(=O)c5ccccc5C4=O)nn23)cc1 (stereo not drawn) | 30* | -23 | 11 | 1
O=C(NCc1ccco1)C1CCN(c2ccc(S(=O)(=O)N3CCOCC3)cc2[N+](=O)[O-])CC1 | . | . | . | 1
Cc1cc(C(=O)N/N=C2\CC(=O)c3ccccc32)c(C)n1-c1ccccc1 | . | . | . | 5
CN1CCN(C(=O)c2ccc3c(=O)n(-c4ccc(F)cc4)c(=S)[nH]c3c2)CC1 | . | . | . | 1
O=C1ON=C(c2ccccc2)/C1=C/c1cccnc1 | . | . | . | 0
O=C(Nc1nnc(COc2ccccc2)s1)c1ccco1 | -12 | -40 | 45* | 4
CN(C)c1ccc(/C=C2\CCC/C(=C\c3ccccc3)C2=O)cc1 | 3 | -37 | 8 | 9.0*
COc1cccc(N2C(=O)CC(N3CCN(C(=O)c4ccco4)CC3)C2=O)c1 (stereo not drawn) | -8 | -15 | 74* | 1
O=C(NNS(=O)(=O)c1ccc(Br)cc1)c1csnn1 | . | . | . | 1
COc1ccc(NC(=O)/C(Cl)=C(/Cl)S(=O)Cc2ccccc2Cl)cn1 (stereo not drawn) | . | . | . | 2
Oc1c(Br)cc(Br)cc1C=NCc1ccccc1 | . | . | . | -1
O=C(CC(=O)c1cc(Cl)ccc1O)c1ccccc1 | -12 | 82* | 11 | 2
SMILES | Yeast life ext | BB579 growth dn | Measles CPE | RAM network inh
O=C(CCSc1nnc(-c2ccncc2)o1)Nc1cccc(Cl)c1 | . | . | . | 4
COc1cc(NC(=O)c2cccc(Cl)c2)ccc1NC(=O)c1cccs1 | . | . | . | 9.3*
CCCc1cc(=O)oc2cc(OCc3cccc(OC)c3)c(Cl)cc12 | 2 | -4 | 13 | 11*
COCC(C)OC(=O)/C(C#N)=C\c1coc2ccc(C)cc2c1=O (stereo not drawn) | 5 | 63* | 8 | -1
O=C(C1CCCCN1S(=O)(=O)c1ccccc1[N+](=O)[O-])N1CCCCC1 (stereo not drawn) | . | . | . | 2
CCc1nc(SCC(=O)c2ccc3c(c2)OCCO3)c2ccccc2n1 | 147* | -69 | 9 | 2
COc1ccc(-c2csc3nc(-c4ccccc4OC)oc(=O)c23)cc1 | . | . | . | 6
CS(=O)(=O)N(CC(=O)NCCSCc1cccc(Cl)c1)c1ccc2c(c1)OCO2 | -6 | -4 | 8 | 0
FC(F)(F)c1cc(C(F)(F)F)c2ccc(Oc3ccccc3)nc2n1 | -18 | -53 | 43* | 4
O=C(O)c1[nH]c2ccc(Cl)cc2c1CC(=O)N1CCN(C(=O)c2ccco2)CC1 | -15 | -56 | 5 | 1
CCOCC(=O)NCc1ccc2c(c1)OCO2 | -6 | -22 | 5 | 1
CCCN(CCC)c1ncnc2c1cnn2-c1ccc(OC)cc1 | -21 | -65 | 92* | -1
COc1ccc(N2C(=O)CC(N3CCC(O)(c4ccc(Cl)cc4)CC3)C2=O)cc1 (stereo not drawn) | -17 | -43 | 26* | 2
NS(=O)(=O)c1ccc(NC(=S)Nc2ccn(Cc3cccc4ccccc34)n2)cc1 | . | . | . | 9.3*
O=C(N/N=C/c1sc(N2CCOCC2)nc1-c1ccccc1)c1ccccc1Cl | . | . | . | 6
CN(C)c1ccc(/C=C(\Cl)c2nc3ccccc3s2)cc1 | 0 | -52 | 5 | 8.6*
COc1ccc(CNC(=O)COC(=O)Cc2ccc(Cl)cc2Cl)cc1 | -3 | -28 | 10 | 11*
Cn1cnnc1SCC(=O)c1cc2ccccc2oc1=O | -5 | -44 | 4 | 0
COc1ccc2nc(NC(=O)C(NS(=O)(=O)c3cccs3)C(C)C)sc2c1 (stereo not drawn) | -16 | -46 | 4 | 8.8*
CCCCNC(=S)N/N=C/C1=CCC2CC1C2(C)C (stereo not drawn) | 0 | -7 | 10 | 8.6*
CCCCCC[n+]1c(-c2ccc(Cl)cc2Cl)csc1Nc1ccccc1 | 3 | -30 | 9 | 9.0*
CCN(CC)c1ccc(C=Nc2ccc(C)cc2C)c(O)c1 | . | . | . | 3
Cc1cc(C)nc(NS(=O)(=O)c2ccc(NC(=O)CCN3C(=O)c4ccccc4C3=O)cc2)n1 | 38* | 6 | 2 | 0
O=C(N/N=C\c1ccc(F)cc1)c1cc(OCC(F)(F)F)ccc1OCC(F)(F)F | -23 | -34 | 37* | 4
Cc1ccccc1NC(=O)C(=Cc1ccc(C(=O)O)cc1)C(=O)Nc1ccccc1C | . | . | . | 11*
SMILES | Yeast life ext | BB579 growth dn | Measles CPE | RAM network inh
CCC(=O)NC(=S)Nc1ccc(NC(=O)c2cc3ccccc3o2)c(OC)c1 | . | . | . | 4
Cc1ccc(S(=O)(=O)NCc2ccco2)cc1C | -7 | -5 | 43* | 0
Nn1c(=O)c2ccccc2n2c(SCc3ccc(C(F)(F)F)cc3)nnc12 | -11 | -13 | 5 | 8.6*
CCNc1sc(C(=O)OCC)c(N)c1C#N | . | . | . | 1
CCOc1ccc(CCNC(=O)C(CCC(N)=O)NC(=O)OCc2ccccc2)cc1OCC (stereo not drawn) | . | . | . | 2
CCCCCSc1nc(O)cc(=O)[nH]1 | 58* | -19 | 9 | 1
CCN(CC)S(=O)(=O)c1ccc(N2CCOCC2)c(NC(=O)C23CC4CC(CC(Cl)(C4)C2)C3)c1 | 5 | -49 | 8 | 5
C=CCc1ccccc1OCCSc1nc2ccc([N+](=O)[O-])cc2s1 | 4 | -14 | 15 | 11*
CC(C)(c1ccccc1)c1ccc(OCCn2cnc3ccccc3c2=O)cc1 | 3 | -33 | 3 | 8.7*
